Screening results deposited in PubChem BioAssay by The Scripps Research Institute Molecular Screening Center.
TRPML3 agonist – human TRPML3 channel agonists, primary screen, cell-based, HEK293 TRPML3-YFP, Fluo-8 calcium fluorescence, 3 µM; Mucolipin-3 (Homo sapiens), Q8TDD5; activation, % at 3 µM; 0.29% of 220,000 active; 100% = the carbachol control signal;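 active means activation above its plate's cutoff, the mean activation of the plate's test wells plus 3 SD, cut at about 12% in these data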;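 further: 0% = DMSO only wells and 100% = carbachol wells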
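Material: HEK293 cells stably carrying human TRPML3-YFP; compound dosing: single dose, 3 µM final nominal compound, 0.3% DMSO final; incubation: 1-h 37 °C dye load, 5-s basal, 120-s post-compound reads; technique: Fluo-8 intracellular calcium fluorescence, excitation 470-495 nm, emission 515-575 nm; read-out basis: percent activation from peak-to-basal fluorescence ratio, scaled between DMSO and carbachol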
V1aR counter – agonists of human V1a receptor, primary screen, counter-screen for OXTR agonist project, fluorescence, CHO-V1R cells. activation, % at 3 µM. 0.25% of 320,000 active. Fluo-8 calcium fluorescence, agonist mode; 0% DMSO, 100% 3 nM vasopressin;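 active means activation above the mean activation of all tested compounds plus 3 SD, per screening run, cut at about 20% in these data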;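 further: signal is peak over basal fluorescence ratio across a 100 second FLIPR read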
Target sequence (P37288 whole entry, looked up): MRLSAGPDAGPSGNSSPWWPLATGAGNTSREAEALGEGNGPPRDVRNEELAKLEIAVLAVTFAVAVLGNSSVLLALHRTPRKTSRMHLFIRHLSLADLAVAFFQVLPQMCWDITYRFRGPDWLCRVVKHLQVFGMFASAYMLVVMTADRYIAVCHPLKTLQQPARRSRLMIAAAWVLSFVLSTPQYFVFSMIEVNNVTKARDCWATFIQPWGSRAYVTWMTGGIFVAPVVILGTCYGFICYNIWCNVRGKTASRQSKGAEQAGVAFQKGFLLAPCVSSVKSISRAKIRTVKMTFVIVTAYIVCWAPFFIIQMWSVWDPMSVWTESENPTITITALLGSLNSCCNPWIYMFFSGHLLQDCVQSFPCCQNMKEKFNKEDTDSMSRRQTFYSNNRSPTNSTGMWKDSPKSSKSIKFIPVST
zfTRPN1 agonist – zebrafish TRPN1 channel agonists, primary screen, cell-based, HEK293, calcium fluorescence | transient receptor potential cation channel N1 (TRPN1/NompC), Danio rerio | HEK293 zebrafish TRPN1-YFP, Fluo-8 calcium fluorescence; 100% = response to 87 µM carbachol | activation, % at 3 µM | 0.18% of 220,000 active | AID 1424, 2008;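 active means activation above its plate's cutoff, the mean activation of test wells on that plate plus 3 SD, cut at about 19% in these data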;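 further: 0% = DMSO alone and 100% = 87 µM carbachol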
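Material: zebrafish TRPN1-YFP in HEK293 cells; Doses: single test compound dose, 3 µM nominal, 0.3% DMSO; Timing: dye loading 1 h at 37 °C, then 30 min room temperature; Technique: intracellular calcium fluorescence with Fluo-8; Benchmarks: high carbachol 87 µM, low DMSO alone.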
OXTR potentiate – human OXTR potentiators, primary screen, fluorescence, CHO-OTR cells, Fluo-8 calcium; activation, % at 3 µM; Fluo-8 calcium fluorescence, potentiator mode; 0% = oxytocin EC15, 100% = EC100; Oxytocin receptor (Homo sapiens), P30559; 0.061% of 320,000 active;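 active means activation above that plate's cutoff, the mean activation of tested compounds plus 3 SD, cut at about 6.6% in these data, passing the limit was not always enough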;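 further: 100% uses oxytocin at 75 nM as the full agonist control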
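Dosing: Single dose, 3.0 µM nominal final compound concentration | Material: Human OTR in CHO cells | Technique: Kinetic Fluo-8 calcium fluorescence | Benchmarks: EC15 oxytocin alone as 0%, 75 nM oxytocin as 100% | Probe or stimulus: Oxytocin at about EC15, sub-maximal agonist stimulus | Incubation: Compound 6 min at room temperature before oxytocin, 100 s read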
OXTR ag – human OXTR agonists, primary screen, fluorescence, CHO-OTR cells, Fluo-8 calcium | Fluo-8 calcium fluorescence; normalized: DMSO 0%, oxytocin 100% | activation, % at 3 µM | 0.32% of 320,000 active;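 active means activation above the mean of all tested compounds plus 3 SD, cutoff set per screening run, cut at about 20% in these data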;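 further: peak over basal fluorescence ratio from a 100 s FLIPR kinetic read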
An asterisk follows results filed as active; x = no result shown. Only some compounds are listed: those with a hit (about 0.55% of all), similar ones and a draw of the others.

SMILES	TRPML3 agonist	V1aR counter	zfTRPN1 agonist	OXTR potentiate	OXTR ag
Cc1ccc(SCC(=O)O/N=C(\N)c2cccc([N+](=O)[O-])c2)cc1	0	0	0	5	-1
O=C(NCc1ccco1)c1cccc2c1C(=O)c1ccc(N3CCC(Cc4ccccc4)CC3)cc1S2(=O)=O	x	13	x	-10	15
COc1ccc(CN(C)CC(=O)Nc2ccccc2C(=O)NC2CC2)cc1F	x	1	x	-3	-1
CCCCNC(=S)Nc1ccc([N+](=O)[O-])cc1	11	8	21*	-16	10
CC12CCC(C(=O)N(CC(=O)O)C1=O)C2(C)C (configuration not stated)	1	1	1	-9	-1
NC(=O)C(=CNc1nc(-c2ccc(Cl)c(Cl)c2)cs1)C(N)=O	0	x	0	x	x
O=C(/C=C/c1cccs1)NC(=S)NNC(=O)c1ccccc1O	14*	14	21*	-12	18
CSc1ccc(Cn2nnc(C(=O)NCc3ccccc3)c2N)cc1	11	36*	19	-26	36*
CCCCCCCCCCOC(=O)C[N+](C)(C)C/C=C(/C)Cl	-1	3	-2	-2	0
CN1C(=O)c2cccc3c(N(C)C)ccc(c23)C1=O	x	23*	x	-20	23*
CC1CC(C)CN(CCC(=O)Nc2ccc(Br)cc2)C1 (configuration not stated)	x	3	x	-11	8
CCN(CC)c1ccc(/C=C(\C#N)C(=O)c2ccc(Br)cc2)cc1	6	70*	10	-11	133*
CCC(C)Oc1nc(C)cc(C)c1S(=O)(=O)c1ccccc1C (configuration not stated)	42*	-1	-1	-12	-2
Cc1nn(-c2ccccc2)c(N2CCCC2)c1/C=C1\N=C(c2ccc(OC(C)C)cc2)OC1=O	1	2	1	0	1
Cc1nnc(SCC(=O)c2cc(C)n(-c3ccc4c(c3)OCO4)c2C)s1	17*	6	27*	-12	10
CSCCC(NS(=O)(=O)c1ccc(C)c(C(=O)O)c1)C(=O)O (configuration not stated)	0	1	-2	0	0
O=c1c2[nH]c3ccccc3c2ncn1CCC1=CCCCC1	2	-1	0	-5	-1
CCC1(c2ccc(F)cc2)NC(=O)N(CC(=O)Nc2cccnc2Cl)C1=O (configuration not stated)	x	30*	x	-18	23*
COc1cccc(CNCc2ccc(OC)cc2OC)c1	x	3	x	-1	2
CC(=O)c1sc(NC(=O)Cc2c(F)cccc2Cl)nc1C	x	-1	x	-2	-1
CC[C@@H](C(=O)[C@@H](C)[C@@H](O)[C@H](C)CCc1ccc(C)c(O)c1C(=O)O)[C@H]1O[C@](CC)([C@H]2CC[C@](O)(CC)[C@H](C)O2)C[C@@H]1C	x	42*	x	-9	32*
COc1ccc2nc(NC(=O)CSc3n[nH]c(N)n3)sc2c1	x	2	x	-10	0
O=C(CN1C(=O)C2C3CC(C(Br)C3Br)C2C1=O)N1CCOCC1 (configuration not stated)	1	0	1	-8	2
C=CCNC(=S)N1CCC(C(=O)c2ccc(Cl)cc2)CC1	x	5	x	-6	8
CCOC(=O)CN1C(=O)S/C(=C/C=C/c2ccc(N(C)C)cc2)C1=O	6	28*	6	-17	26*
SMILES	TRPML3 agonist	V1aR counter	zfTRPN1 agonist	OXTR potentiate	OXTR ag
CC(=O)Nc1ccc(Sc2ncccc2C(=O)Nc2cc(Cl)cc(Cl)c2)cn1	1	3	2	-6	4
CCN(CCn1cccn1)C(=O)CCc1nnc(CCCc2ccccc2)o1	26*	0	44*	-5	0
Cc1cc(C)c(S(=O)(=O)Nc2ncccc2C)c(C)c1	x	1	x	-3	0
COc1nc(C)cc(C)c1S(=O)(=O)c1ccccc1C	x	-1	x	-5	-2
COCc1nnc(SCC(=O)NCc2ccccc2)n1-c1ccccc1	-1	2	25*	-3	0
CN(CC(=O)O/N=C(\N)c1ccccn1)S(=O)(=O)c1ccccc1	0	0	0	4	0
COc1ccc(C(=O)NNC(=S)NC(=O)C(C)(C)C)cc1	17*	81*	41*	-12	78*
Oc1ccc(C[C@H]2CNCCN2CCC23CC4CC(CC(C4)C2)C3)cc1	x	3	x	-1	7
COc1ccc(N=CC2=C(Nc3ccc(OC)cc3)c3c(C)nn(-c4ccccn4)c3CC2)cc1	6	21*	6	-7	10
CC(OC(=O)CCCN=C1NS(=O)(=O)c2ccccc21)C(=O)c1ccccc1 (configuration not stated)	x	34*	x	-20	36*
CCCOc1ccc(-c2c(C(=O)N/N=C/c3ccc(OCC)cc3)nnn2-c2nonc2N)cc1	0	0	0	10	1
Cc1ccccc1N1CCN(S(=O)(=O)Cc2ccccc2)CC1	x	3	x	-15	-1
CCCN1C2CCCC1CC(NC(=O)c1cc(OC)c(OC)c(OC)c1)C2 (configuration not stated)	0	0	1	-13	1
O=C(Nc1nnc(-c2ccccc2Cl)o1)c1nc2ccccc2s1	95*	58*	89*	-10	50*
CCOc1cc(/C=N/NC(=O)C(N)=O)cc(Br)c1O	0	0	0	0	0
COCc1nnc(SCC(=O)Nc2cccc(Cl)c2C)n1-c1ccccc1	0	0	-1	-7	2
Clc1cc(Cl)c(OCCCCn2cncn2)c(Cl)c1	x	0	x	-19	-1
CC1=Nc2ccccc2/C1=C/c1sc(=N)n(-c2nccs2)c1O	8	26*	16	-11	23*
O=C(OCCN1C(=O)c2cccc3c(N4CCOCC4)ccc(c23)C1=O)c1cccc(Cl)c1	7	22*	6	-11	23*
